# Assay outcomes from PubChem BioAssay.
# Granule exo inh = LAMP-1 surface exposure blockers, TALL-104 cells – cell-based, flow cytometry, MLPCN library, primary screen | TALL-104 LAMP-1 surface exposure; cells stimulated with thapsigargin and PMA | inhibition, % at 10 µM | 0.66% of 360,000 active;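 active = inhibition above about 55%, limit read from the data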
# VLA-4 inh = inhibition in human VLA-4 binding assay, primary screen, VLA-4 allosteric modulator project, MLPCN library, flow cytometry, VLA-4 expressing cells | Integrin alpha-4 (Homo sapiens), P13612 | ligand binding flow cytometry | inhibition, % (about 7 µM as worked out from the volumes in the protocol) | 0.2% of 330,000 active | AID 2557, 2010; in the data active = inhibition above about 50%
# Target sequence (P13612 whole entry, looked up): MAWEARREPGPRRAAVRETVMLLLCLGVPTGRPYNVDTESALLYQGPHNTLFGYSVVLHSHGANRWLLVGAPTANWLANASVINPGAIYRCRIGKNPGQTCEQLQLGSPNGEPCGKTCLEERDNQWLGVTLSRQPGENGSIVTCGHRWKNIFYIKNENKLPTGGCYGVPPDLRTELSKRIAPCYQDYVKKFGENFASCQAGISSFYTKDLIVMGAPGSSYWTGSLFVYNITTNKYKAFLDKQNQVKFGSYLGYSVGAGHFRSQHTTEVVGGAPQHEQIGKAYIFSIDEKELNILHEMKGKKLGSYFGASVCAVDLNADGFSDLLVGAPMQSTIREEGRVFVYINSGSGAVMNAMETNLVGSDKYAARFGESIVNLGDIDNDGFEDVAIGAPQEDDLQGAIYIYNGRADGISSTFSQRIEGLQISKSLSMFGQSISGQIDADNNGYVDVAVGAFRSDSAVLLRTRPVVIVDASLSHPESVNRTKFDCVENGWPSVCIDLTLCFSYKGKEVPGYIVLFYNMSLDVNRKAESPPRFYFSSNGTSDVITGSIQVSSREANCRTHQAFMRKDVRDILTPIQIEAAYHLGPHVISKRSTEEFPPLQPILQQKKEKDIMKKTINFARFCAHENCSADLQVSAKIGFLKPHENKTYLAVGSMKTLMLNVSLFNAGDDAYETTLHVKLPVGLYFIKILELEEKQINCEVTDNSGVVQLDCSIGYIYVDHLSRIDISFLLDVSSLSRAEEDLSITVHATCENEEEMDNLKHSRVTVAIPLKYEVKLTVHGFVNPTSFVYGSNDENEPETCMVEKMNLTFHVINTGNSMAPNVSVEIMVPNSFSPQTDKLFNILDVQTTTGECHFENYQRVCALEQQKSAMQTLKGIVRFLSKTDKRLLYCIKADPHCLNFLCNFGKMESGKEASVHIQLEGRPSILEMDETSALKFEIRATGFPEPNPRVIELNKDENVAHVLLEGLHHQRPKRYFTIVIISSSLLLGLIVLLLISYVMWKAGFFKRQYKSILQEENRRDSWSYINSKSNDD
# ABCB6 inh 2 = ABCB6 transporter inhibitors, primary screen, K562-ABCB6 cells, flow cytometry, MLPCN library | ATP-binding cassette sub-family B member 6 (Homo sapiens), Q9NP58 | K562-ABCB6 porphyrin accumulation, 1 h; hits give low values | fluorescence ratio to DMSO, % at 10 µM | 0.19% of 360,000 active | AID 602162, 2011;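 active = fluorescence ratio to DMSO below 75%, the collection mean minus 3 SD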;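 note: signal is porphyrin accumulated inside mitochondria; lower ratio means ABCB6 inhibition with less porphyrin fluorescence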
# MT1-MMP act inh = blockers of MT1-MMP proenzyme processing, primary screen, HT1080 RFP-PRO-GFP cells, GFP/RFP fluorescence. 0.061% of 360,000 active. GFP/RFP ratio change, % at 20 µM. Matrix metalloproteinase-14 (Homo sapiens), P50281. GFP/RFP ratio fluorescence, overnight; percent of plate control window, DMSO zero;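 active = GFP/RFP ratio change of at least 30% with cell ATP level not reduced by more than half and red fluorescence within 50% of control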
#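 Read-out: GFP/RFP fluorescence ratio; Test system: RFP-PRO-GFP reporter HT1080 cells; Compound dosing: single-point 20 µM compound, 1% DMSO; Times: overnight compound exposure at 37 °C.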
# FGF22 binding = binders of human FGF22 protein, primary screen, FGF22 synaptogenesis inhibitor project, biophysical, thermal shift, single point | Fibroblast growth factor 22 (Homo sapiens), Q9HCT0 | recombinant FGF22 thermal shift, SYPRO orange fluorescence; percent of sucrose octasulfate shift, DMSO zero | activity (Tm shift, normalised), % at 9.99 µM | 1.5% of 340,000 active | AID 651658, 2012;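 active = mean Tm shift, scaled 0 neutral to 100 positive control, at about 1.3% or above, every replicate too, limit read from the data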
# DAGLB inh = DAGLB lipase inhibitors, primary screen, biochemical, fluorescence, HTS | Diacylglycerol lipase-beta (Homo sapiens), Q8NCG7 | HEK293T DAGLB membrane lysate, EnzChek fluorogenic substrate | inhibition, % at 5.17 µM | 0.059% of 340,000 active; in the data active = inhibition above about 34%
# ABCB6 blocker 1 = ABCB6 transporter inhibitors, confirmation, K562-ABCB6 cells, flow cytometry, cherry pick 1 | 700 tested, under 10 active | AID 602430, 2012 | K562-ABCB6 porphyrin accumulation, 1 h; hits give low values | ratio response (% of DMSO), % at 10 µM | shares compounds with ABCB6 inh 2;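 active = repeat-averaged ratio response below 75% of DMSO, the collection mean minus 3 SD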;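 note: median porphyrin fluorescence at 575 nm with 488 nm excitation from mitochondria; lower ratio means less porphyrin signal so ABCB6 inhibition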
# Numbers stand for hits; n = inactive; x = not tested or not shown. The list is not random: actives were taken first. Their share in the collection is about 2%.
SMILES,Granule exo inh,VLA-4 inh,ABCB6 inh 2,MT1-MMP act inh,FGF22 binding,DAGLB inh,ABCB6 blocker 1
COc1ccc(-c2ccc([C@@H]3[C@@H](C#N)N(C(=O)c4cccnc4)[C@H]3CO)cc2)cc1,x,x,x,x,n,x,x
Cc1ccc(NC(=O)c2nc(S(=O)(=O)Cc3ccccc3)ncc2Cl)cc1,n,n,35.0,n,n,n,n
O=C(NCc1ccccc1)c1cc(-c2cccs2)on1,n,n,62,n,n,n,n
O=c1c(C(c2ccc(Br)cc2)c2c(O)nc3n(c2=O)CCS3)c(O)nc2n1CCS2,n,n,74.0,n,n,n,n
O=C(CC(c1ccc(F)cc1)c1ccco1)N1CCOCC1 (stereo not given),n,n,72,n,x,n,n
COCCN(C(=S)Nc1cccc(C)c1C)C(C)c1ccco1 (stereo not given),n,n,n,n,n,n,x
COCc1cc(C)nc(SCc2ccc(F)cc2)c1C#N,n,n,n,n,n,n,x
O=C(c1cc(-c2ccncc2)nc2ccccc12)N1CCN(c2ccccn2)CC1,n,n,69.0,n,x,n,n
C[C@H]1CN([C@@H](C)CO)C(=O)Cc2cc(NS(=O)(=O)c3ccccc3)ccc2O[C@@H]1CN(C)CC1CC1,x,x,x,x,n,x,x
CC12CCC(C(=O)N(CCCCN3CCN(c4ccccn4)CC3)C1=O)C2(C)C (stereo not given),n,n,58,n,n,n,n
CC(C)(C)c1ccc(CC(=O)N2CCC2(C)C(=O)NS(=O)(=O)c2ccccc2Cl)cc1 (stereo not given),n,x,n,n,n,x,n
Cc1sc(N(C(=O)CCc2ccccc2)c2ccc(C(=O)O)cc2)nc1-c1ccccc1,n,n,n,n,n,n,x
COc1cccc(-c2nnc(SCC3CNC(=O)O3)n2-c2ccc(Cl)cc2)c1 (stereo not given),n,n,67.0,n,x,n,n
NS(=O)(=O)c1ccc(NC(=O)COC(=O)COc2ccccc2)cc1,n,n,n,n,n,n,x
O=C(Nc1ccccc1F)N[C@@H]1CC[C@@H](CCNC(=O)C2CCC2)O[C@@H]1CO,x,x,x,x,n,x,x
Cn1c(=O)c2c(nc(NCCOc3ccc(C(C)(C)C)cc3)n2C)n(C)c1=O,n,x,74,n,n,n,n
COc1ccc(CNS(=O)(=O)NCc2ccccc2F)cc1,n,n,70,n,n,n,n
CCN(CC)S(=O)(=O)c1cccc(-c2nnc(SCC(=O)NCCC3=CCCCC3)n2N)c1,n,n,71.0,n,x,n,n
O=C(NC(=S)Nc1ccc(Cc2ccncc2)cc1)c1ccccc1Cl,n,n,n,n,x,n,x
CCCc1nc2ccc(NC(=O)c3cccs3)cc2c(=O)n1Cc1ccc(Cl)cc1,n,n,73,n,n,n,n
Cc1c(NC(=O)c2ccc(C(=O)Nc3c(C)n(C)n(-c4ccccc4)c3=O)cc2)c(=O)n(-c2ccccc2)n1C,n,n,n,n,n,n,x
CN(C)CCCNC(=O)C[C@@H]1CC[C@H]2[C@@H](COc3ccc(NC(=O)C4CCC4)cc3C(=O)N2C)O1,x,x,x,x,n,x,x
O=C(c1ccc(COc2ccccc2Br)o1)N1N=C(C(F)F)CC1(O)C(F)F (stereo not given),n,n,n,n,x,n,n
NC(=O)CSc1nnc(Cn2c(=O)sc3ccccc32)n1-c1cccc(Cl)c1,n,n,66.0,n,x,n,n
Cc1cccc(S(=O)(=O)N2CC[C@@H]3[C@H](CO)Nc4ccc(C#Cc5cccnc5)cc4[C@@H]32)c1,x,x,x,x,n,x,x
SMILES,Granule exo inh,VLA-4 inh,ABCB6 inh 2,MT1-MMP act inh,FGF22 binding,DAGLB inh,ABCB6 blocker 1
COc1cc2c(cc1OC)CN(C(=O)[C@@H]1[C@H]3C(=O)O[C@H](c4ccccc4)[C@H](c4ccccc4)N3[C@H](c3ccc(OCCO)cc3)[C@@]13C(=O)Nc1ccc(C#CCNC(N)=O)cc13)CC2,x,x,x,x,n,x,x
Cn1cnc(S(=O)(=O)N[C@@H]2CC[C@H](CC(=O)N3CCN(c4ccccc4)CC3)O[C@H]2CO)c1,x,x,x,x,n,x,x
Nc1ccc(OCc2ccccc2)cc1[N+](=O)[O-],n,x,n,n,n,n,x
COc1ccc(OC)c(S(=O)(=O)N2CCC(C(=O)NCc3ccccn3)CC2)c1,n,n,73.0,n,n,n,n
O=c1[nH]cnc2c1sc(=S)n2-c1ccccc1,n,n,65,n,x,n,n
CCOC(=O)N1CCN(S(=O)(=O)c2ccc(C(=O)Nc3sc4c(c3C(N)=O)CCN(CC)C4)cc2)CC1,n,n,73,n,n,n,n
Cc1ccc2nc(N(CCCN(C)C)C(=O)c3ccc(S(=O)(=O)N4CCc5ccccc5C4)cc3)sc2c1,n,n,n,n,n,n,x
CCn1c(SCC(=O)Nc2nc3ccc(OC)cc3s2)nc2c1c(=O)n(C)c(=O)n2C,n,n,72,n,x,n,n
COc1cc2c(c(OC)c1OC)-c1c(cc(OC)c(OC)c1OC)C[C@H](C)[C@H](C)C2,n,n,74.0,n,x,n,n
COc1ccc(NC(=O)COc2nsnc2N2CCOCC2)cc1,n,n,n,n,x,n,x
Cc1ccccc1CSCCNS(C)(=O)=O,n,n,44,n,x,n,n
CCS(=O)(=O)N1CC2(CN(C)[C@H](CO)c3c2c2ccc(OC)cc2n3C)C1,x,x,x,x,n,x,x
CCOC(=O)c1c(-c2ccccc2)oc2ccc(OC(C)C(=O)O)cc12 (stereo not given),n,n,n,n,n,n,x
C[C@@H]1CN([C@@H](C)CO)C(=O)Cc2cc(NC(=O)Nc3ccc(F)cc3)ccc2O[C@@H]1CN(C)CC1CCCCC1,x,x,x,x,n,x,x
O=C(CN1C(=O)C2CCCCC2C1=O)NC1CCCc2ccccc21 (stereo not given),n,x,n,n,x,n,x
O=C(O)C(Cc1ccc(Cl)cc1)NS(=O)(=O)c1ccc(Cl)cc1 (stereo not given),n,n,49.0,n,n,n,n
O=C(C[C@@H]1CC[C@@H](NC(=O)C2CC2)[C@@H](CO)O1)NCc1ccncc1,x,x,x,x,n,x,x
CCOC(=O)N1CCN(C(=O)CCCn2c(=O)[nH]c3ccccc3c2=O)CC1,n,n,n,n,x,n,x
